Only a selection was taken, and hits are over-represented in it overall.
T cruzi intra – blocks T. cruzi growth inside host cells | activity score (inhibition), % at 5.01 µM | AID 651903 | intracellular Trypanosoma cruzi in host cells, plate reader | 22,000 compounds, 4.9% hits; in the data active = activity score above about 55%; inconclusive = no clear call, values can overlap the other calls;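 note: parasites and compound incubated about four days before reading; 0% = median of neutral control wells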
A1 apoptosis 2 – A1 inhibition read as caspase activation | MEF A1-2A-BIM cells, caspase-Glo luminescence, 3 h; percent of clofoctol response, DMSO zero | caspase activation, % (no concentration beside the values) | 24,000 tested, under 10 active | AID 2465; in the data active = caspase activation above about 5.9%; inconclusive = no clear call, values can overlap the other calls; inactive = below about 2.2%
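System: mouse embryonic fibroblasts co-expressing A1 and BIM (A1-2A-BIM), primed for A1 dependence; amount: 2500 cells/well; doses: 50 nL pinned compound; schedule: cells settled overnight, compound exposure 3 h at 37 °C, 5% CO2; detection: Caspase-Glo 3/7 luminescence, 1 h at room temperature; read-out: Caspase-3/7 activation, seen as rise in luminescence signal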
INS-1E rescue – preserves ATP levels in cytokine-treated INS-1E cells; INS-1E cytokine-induced death, ATP luminescence, 48 h; normalised: neutral wells 0, positive control 100; 20,000 compounds, 0.1% hits; protection from cytokine-induced ATP loss, % at 10 µM; AID 488910;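 active = mean replicate protection from cytokine-induced ATP loss at least 50% and at least 75% of replicates each reaching 50%; inconclusive = meets only one of the two criteria, mean or replicate share; inactive = fails both the mean and replicate share criteria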
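Material: INS-1E rat cells; Quantity: 8000 cells/well; Buffer or medium: phenol-red-free RPMI with 5% fetal bovine serum; Probe or stimulus: cytokine cocktail of IFN-γ, TNF-α and IL-1β; Compound dosing: single test concentration per compound, delivered by pin transfer; Incubation: 48 h co-treatment, 10 min post-lysis read; Signal: CellTiter-Glo luminescence.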
* hit, by the source's call.

How did COc1cc(Cl)c(/C=N/NC(=O)c2ccccn2)c(Cl)c1OC do in these assays?
T cruzi intra: -15; A1 apoptosis 2: -10; INS-1E rescue: 5

How did O=C(N/N=C/c1ccc(C(F)(F)F)cc1)c1ccccc1O do in these assays?
T cruzi intra: -1; A1 apoptosis 2: -6; INS-1E rescue: -13

Results for COc1ccc(CN(C)C[C@@H]2Oc3c(NC(=O)Nc4ccc(C(F)(F)F)cc4)cccc3C(=O)N([C@@H](C)CO)C[C@H]2C)cc1 ?
T cruzi intra: 67*; A1 apoptosis 2: 0; INS-1E rescue: -95

What do the screens show for `CCOC(=O)[C@H](Cc1ccccc1)NC(=O)Cn1cc(COc2ccccc2/C=C(C)/C=C/C(=O)NO)nn1`?
A1 apoptosis 2: 1

Results for Cc1ccc(S(=O)(=O)N(C)C[C@H]2Oc3c(NC(=O)Nc4ccc(C(F)(F)F)cc4)cccc3C(=O)N([C@H](C)CO)C[C@H]2C)cc1 ?
T cruzi intra: 38; INS-1E rescue: -36

How did O=C(O)CCCCCC(=O)N/N=C/c1ccc(N(c2ccccc2)c2ccccc2)cc1 do in these assays?
A1 apoptosis 2: 1

How did CC(C)(C)OC(=O)NC/C=N/NC(=O)CCCCC(=O)NO do in these assays?
T cruzi intra: -12; A1 apoptosis 2: 1; INS-1E rescue: -1

How did COc1ccc(CN(C)C[C@@H]2Oc3ccc(NC(=O)Cc4cn(C)c5ccccc45)cc3CC(=O)N([C@H](C)CO)C[C@H]2C)cc1 do in these assays?
T cruzi intra: 65*; A1 apoptosis 2: 0; INS-1E rescue: -8

How did C[C@@H]1CN([C@H](C)CO)C(=O)Cc2cc(NC(=O)Cc3ccccc3)ccc2O[C@@H]1CN(C)Cc1ccc(-c2ccccc2)cc1 do in these assays?
T cruzi intra: 72*; A1 apoptosis 2: 1; INS-1E rescue: -62

How did C[C@H]1CN([C@@H](C)CO)C(=O)c2cc(NC(=O)Nc3ccc(C(F)(F)F)cc3)ccc2O[C@@H]1CN(C)Cc1ccc(Cl)c(Cl)c1 do in these assays?
T cruzi intra: 11; INS-1E rescue: -52

What do the screens show for `C[C@@H]1CN([C@H](C)CO)C(=O)Cc2cc(NC(=O)Nc3ccc(C(F)(F)F)cc3)ccc2O[C@@H]1CN(C)Cc1ccncc1`?
T cruzi intra: 65*; A1 apoptosis 2: 0; INS-1E rescue: 2

How did C[C@@H]1CN([C@@H](C)CO)C(=O)c2cccc(NC(=O)Nc3ccc(C(F)(F)F)cc3)c2O[C@H]1CN(C)Cc1ccc(Oc2ccccc2)cc1 do in these assays?
T cruzi intra: 52; A1 apoptosis 2: -1; INS-1E rescue: -55

How did COc1ccc(/C=N/NC(=O)c2cccc(C(=O)NO)c2)cc1 do in these assays?
T cruzi intra: 1; A1 apoptosis 2: -2; INS-1E rescue: -2

Results for C[C@H](CO)N1C[C@H](C)[C@@H](CN(C)C(=O)Nc2cccc3ccccc23)Oc2ccc(NC(=O)NC3CCCCC3)cc2CC1=O ?
A1 apoptosis 2: -1

How did Cc1noc(C)c1S(=O)(=O)Nc1cccc2c1O[C@H](CN(C)S(=O)(=O)c1ccccc1)[C@H](C)CN([C@H](C)CO)C2=O do in these assays?
T cruzi intra: 65*; INS-1E rescue: 9

How did Cc1ccc(S(=O)(=O)Nc2ccc3c(c2)CC(=O)N([C@H](C)CO)C[C@@H](C)[C@H](CN(C)Cc2ccc4c(c2)OCO4)O3)cc1 do in these assays?
T cruzi intra: 61*; A1 apoptosis 2: 1; INS-1E rescue: 0

How did Cc1noc(C)c1S(=O)(=O)Nc1ccc2c(c1)CC(=O)N([C@H](C)CO)C[C@H](C)[C@H](CN(C)Cc1ccc(C(=O)Nc3ccccc3N)cc1)O2 do in these assays?
T cruzi intra: 76*; INS-1E rescue: 34

How did CN(C)CCCOc1ccc(/C=N/NC(=O)c2ccc(C(=O)NO)cc2)cc1 do in these assays?
A1 apoptosis 2: 0

How did COC(=O)CCCCCCC(=O)N/N=C/c1ccc(OC)cc1 do in these assays?
T cruzi intra: -2; A1 apoptosis 2: 0; INS-1E rescue: 13

Results for Cc1ccc(S(=O)(=O)Nc2ccc3c(c2)CC(=O)N([C@@H](C)CO)C[C@@H](C)[C@@H](CN(C)Cc2ccc(C(F)(F)F)cc2)O3)cc1 ?
T cruzi intra: 64*; A1 apoptosis 2: 0; INS-1E rescue: -31

Results for C=CCOC(=O)C(=O)/C=C/C(C)(C)C ?
A1 apoptosis 2: 0

How did O=C(CCCCCCC(=O)N/N=C/c1cc(O)ccc1[N+](=O)[O-])NO do in these assays?
A1 apoptosis 2: 1

Assay outcomes: PubChem, Broad Institute
